Measurements published in paper PMC10580252 (Experimental and Therapeutic Medicine, 2023).

Tests used:
[1] = test system: Hep3B-luc in situ transplanted tumours; experiment: Antitumour activity in Hep3B-luc orthotopic xenograft model; type: in vivo, BALB/c nude mice; details: intragastric 50 mg/kg ART once daily for 24 days, n=3
How it was run: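 Female BALB/c nude mice, 6-8 weeks, received 3x10^6 Hep3B-luc cells in 0.02 ml PBS:Matrigel (1:1) in the left hepatic lobe. They were randomized into four groups (including untreated control) once tumour fluorescence reached ~10^7. Test formulations were given intragastrically once daily for 24 days. Tumour signal and body weight were measured twice weekly. Inhibition = (ROIcontrol−ROIdrug)/ROIcontrol ×100% from mean tumour signals.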

[2] = Pharmacokinetics studies in rats; type: in vivo; details: male, SD, rat, plasma, po, 50 mg/kg
A549 cells = experiment: Cellular uptake of NR-labelled NPs, flow cytometry; type: cell-based; details: A549, NR 50 µg/ml, 0.5, 1 or 4 h
How it was run: (§1)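 Cells were seeded at 2x10^5 per well and cultured 24 h. They were co-incubated with Nile red-labelled nanoparticles at equal Nile red 50 µg/ml, then washed thrice with cold PBS and incubated a further 0.5, 1 or 4 h. Intracellular fluorescence was read by flow cytometry. Controls were untreated cells, free Nile red, and Nile red in unmodified PEG-PLGA nanoparticles.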

[3] = Hepatoma-targeted and bio-distribution detection; type: in vivo, BALB/c nude mice; details: tumour model mice, intragastric NR 20 mg/kg
HepG2 cells = experiment: Cellular uptake of NR-labelled NPs, flow cytometry; type: cell-based; details: HepG2, NR 50 µg/ml, 0.5, 1 or 4 h
How it was run: as §1

Row | SMILES | Bioluminescence (ROI) (PG-21) [1] | AUC(0-inf) [2] [ng·h/mL] | AUC(0-t) [2] [ng·h/mL] | Cmax [2] [ng/mL] | MRT [2] [min] | Tmax [2] [min] | half-life [2] [min] | Cellular fluorescence (uptake) (A549 cells) | In vivo NR fluorescence in whole body and liver [3] | Cellular fluorescence (uptake) (HepG2 cells)
1 | C[C@H]1[C@H](OC(=O)CCC(=O)O)O[C@@H]2O[C@@]3(C)CC[C@H]4[C@H](C)CC[C@@H]1[C@@]24OO3 [ART, Artesunate] | 4.49±0.55 x10^9 photons/sec | 2540 | 2540 | 4580 | 30 | 15 | 15 |  |  | 
2 | CCN(CC)c1ccc2nc3c4ccccc4c(=O)cc-3oc2c1 [NR, Nile red] |  |  |  |  |  |  |  | little fluorescence | lower fluorescence levels at 2 h | little fluorescence
